According to ChEMBL document CHEMBL1649351, “Synthesis, in vitro antimicrobial and in vivo antitumor evaluation of novel pyrimidoquinolines and its nucleoside derivatives” (Eur J Med Chem, 2011):

What was measured:
Bacillus subtilis = assay: Antibacterial activity against Bacillus subtilis at 50 mg/disk after 24 to 28 hrs by agar disk diffusion method; type: functional
Lactococcus lactis = assay: Antibacterial activity against Streptococcus lactis at 50 mg/disk after 24 to 28 hrs by agar disk diffusion method; type: functional
Escherichia coli = assay: Antibacterial activity against Escherichia coli at 50 mg/disk after 24 to 28 hrs by agar disk diffusion method; type: functional
Pseudomonas aeruginosa = assay: Antibacterial activity against Pseudomonas aeruginosa at 50 mg/disk after 24 to 28 hrs by agar disk diffusion method; type: functional
Candida albicans = assay: Antifungal activity against Candida albicans at 50 mg/disk after 5 days by agar disk diffusion method; type: functional
Nakaseomyces glabratus = assay: Antifungal activity against Candida glabrata at 50 mg/disk after 5 days by agar disk diffusion method; type: functional
HepG2 [1] = assay: Antitumor activity against human HepG2 cells xenografted in Swiss albino mouse assessed as increase of mouse survival at 10 ug/kg, ip for 10 days (reference value: 22 +/- 1.90 day); type: functional
HepG2 [2] = assay: Antitumor activity against human HepG2 cells xenografted in Swiss albino mouse assessed as increase mouse life span at 10 ug/kg, ip for 10 days relative to control; type: functional
HeLa [3] = assay: Antitumor activity against human HeLa cells xenografted in Swiss albino mouse assessed as increase of mouse survival at 10 ug/kg, ip for 10 days (reference value: 22 +/- 1.90 day); type: functional
HeLa [4] = assay: Antitumor activity against human HeLa cells xenografted in Swiss albino mouse assessed as increase mouse life span at 10 ug/kg, ip for 10 days relative to control; type: functional
Mus musculus [5] = assay: Acute toxicity in human HepG2 cells xenografted ip dosed Swiss albino mouse assessed as mortality measured up to 2 weeks; type: organism-based; settings: in vivo, 336 h
Procedure, shortened: (§1)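 Adult Swiss albino mice were fasted 12 h and randomised into groups of 10. Each group got one i.p. dose from a graded series, given at 1 ml/kg body weight; controls got vehicle alone. Food and water were returned right after dosing. Mortality was followed for up to two weeks, and LD50 was taken as the dose giving 50% mortality.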

Mus musculus [6] = assay: Acute toxicity in human HeLa cells xenografted ip dosed Swiss albino mouse assessed as mortality measured up to 2 weeks; type: organism-based; settings: in vivo, 336 h; procedure, shortened: as §1

CSc1nc2c(c(=O)[nH]1)C(c1ccc([N+](=O)[O-])cc1)C1=C(CC(C)(C)CC1=O)N2[C@@H]1O[C@H](CO)[C@@H](O)[C@H](O)[C@H]1O (stereo partly specified)
diameter of the inhibition zone (DIZ) (Bacillus subtilis): 21 mm
diameter of the inhibition zone (DIZ) (Lactococcus lactis): 19 mm
diameter of the inhibition zone (DIZ) (Escherichia coli): 23 mm
diameter of the inhibition zone (DIZ) (Pseudomonas aeruginosa): 23 mm
diameter of the inhibition zone (DIZ) (Candida albicans): 8 mm
diameter of the inhibition zone (DIZ) (Nakaseomyces glabratus): 9 mm
Survival (HepG2 [1]): 38 days
Activity (HepG2 [2]): 60%
Survival (HeLa [3]): 36 days
Activity (HeLa [4]): 61%
LD50 (Mus musculus [5]): 0.115 mg/kg
LD50 (Mus musculus [6]): 0.119 mg/kg

CC1(C)CC(=O)C2=C(C1)Nc1nc(NN)[nH]c(=O)c1C2c1ccc([N+](=O)[O-])cc1 (stereo unspecified)
diameter of the inhibition zone (DIZ) (Bacillus subtilis): 15 mm
diameter of the inhibition zone (DIZ) (Lactococcus lactis): 15 mm
diameter of the inhibition zone (DIZ) (Escherichia coli): 15 mm
diameter of the inhibition zone (DIZ) (Pseudomonas aeruginosa): 15 mm
diameter of the inhibition zone (DIZ) (Candida albicans): 9 mm
diameter of the inhibition zone (DIZ) (Nakaseomyces glabratus): 8 mm
Survival (HepG2 [1]): 28 days
Activity (HepG2 [2]): 31%
Survival (HeLa [3]): 29 days
Activity (HeLa [4]): 38%
LD50 (Mus musculus [5]): 0.089 mg/kg
LD50 (Mus musculus [6]): 0.1 mg/kg

Cc1cn2c(=O)c3c(nc2n1N)NC1=C(C(=O)CC(C)(C)C1)C3c1ccc([N+](=O)[O-])cc1 (stereo unspecified)
diameter of the inhibition zone (DIZ) (Bacillus subtilis): 19 mm
diameter of the inhibition zone (DIZ) (Lactococcus lactis): 22 mm
diameter of the inhibition zone (DIZ) (Escherichia coli): 24 mm
diameter of the inhibition zone (DIZ) (Pseudomonas aeruginosa): 23 mm
diameter of the inhibition zone (DIZ) (Candida albicans): 9 mm
diameter of the inhibition zone (DIZ) (Nakaseomyces glabratus): 10 mm
Survival (HepG2 [1]): 37 days
Activity (HepG2 [2]): 56%
Survival (HeLa [3]): 34 days
Activity (HeLa [4]): 51%
LD50 (Mus musculus [5]): 0.093 mg/kg
LD50 (Mus musculus [6]): 0.09 mg/kg
